High-throughput results from PubChem.
Compounds with a hit are over-represented: about 3.5% of the library has one in this group of screens.
RGS4 pot: RGS4 potentiators or activators, primary screen, cell-based, HEK293 M3R inducible RGS4, calcium flux; carbachol calcium flux Fluo4; stronger effect = lower value; B-score at 10 µM; 310,000 tested, 0.92% active; AID 463111, 2010;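 active = B-score of the integrated calcium signal more than 4 SD below the library mean, with starting fluorescence not abnormally high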;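 note: negative B-score means reduced calcium response which marks RGS4 activation or potentiation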
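Also added: carbachol at ECmax as muscarinic agonist stimulus; Assay system: HEK293 cells with stable M3R and inducible RGS4; Timing: overnight RGS4 induction, 30 min dye load 37 °C, 20 min compound RT; Measured by: Fluo4-AM (2 µM) calcium-flux fluorescence, kinetic read.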
MrgX1 agonist: agonists of human MrgX1 receptor, primary screen, HEK293 cells, Fluo-4 calcium flux; Mas-related G-protein coupled receptor member X1 (Homo sapiens), Q96LB2; B-score at 10 µM; Fluo-4 calcium fluorescence, agonist mode; stronger effect = higher value; 310,000 tested, 0.44% active;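 active = calcium response B-score plate-corrected fluorescence ratio at least 3 library SD, with starting fluorescence B-score inside 5 SD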
Target sequence (Q96LB2 whole entry, looked up): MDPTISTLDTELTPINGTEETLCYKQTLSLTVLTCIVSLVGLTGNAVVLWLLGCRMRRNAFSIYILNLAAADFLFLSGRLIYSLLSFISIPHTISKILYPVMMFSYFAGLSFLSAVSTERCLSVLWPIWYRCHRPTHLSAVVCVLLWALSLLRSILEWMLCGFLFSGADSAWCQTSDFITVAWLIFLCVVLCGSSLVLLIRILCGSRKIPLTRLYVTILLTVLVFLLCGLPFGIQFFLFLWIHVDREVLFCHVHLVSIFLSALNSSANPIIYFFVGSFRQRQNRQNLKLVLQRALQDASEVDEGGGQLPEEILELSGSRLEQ
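times = overnight plating, then 30 min 37 °C plus 30 min room-temperature dye loading | assay system = stable human MrgX1 HEK293 cell line | input = fifteen thousand cells per well | signal = kinetic calcium dye fluorescence, Fluo-4 NW | dosing = compound delivered in addition one of three | read-out = B-scored fluorescence response ratio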
MrgX1 PAM: positive allosteric modulators of MrgX1, primary screen, HEK293 cells, Fluo-4 calcium flux; AID 588675, 2011; 310,000 tested, 0.63% active; FDSS; stronger effect = higher value; B-score at 10 µM;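 active = plate-corrected calcium response at least 3 library SD above typical, normal starting fluorescence, not activating the receptor alone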;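 note: compound read alongside a low EC10 to EC30 dose of BAM8-22 agonist; peak minus trough fluorescence over baseline measured at the second addition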
RGS4 inh: RGS4 inhibitors, primary screen, cell-based, HEK293 M3R inducible RGS4, calcium flux; Regulator of G-protein signaling 4 (Homo sapiens), P49798; Fluo-4 calcium flux; stronger effect = higher value; triggered by carbachol at its EC20; B-score at 10 µM; 310,000 tested, 0.45% active; AID 463165, 2010;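 active = B-score, a plate-corrected calcium signal, over three deviations above library mean, with baseline fluorescence within five deviations of library mean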;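 note: RGS4 expression induced by doxycycline in cells with stable M3 receptor; B-score is computed from the integrated fluorescence ratio over baseline after carbachol; higher B-score means a larger calcium signal and so more RGS4 inhibition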
Target sequence (P49798 whole entry, looked up): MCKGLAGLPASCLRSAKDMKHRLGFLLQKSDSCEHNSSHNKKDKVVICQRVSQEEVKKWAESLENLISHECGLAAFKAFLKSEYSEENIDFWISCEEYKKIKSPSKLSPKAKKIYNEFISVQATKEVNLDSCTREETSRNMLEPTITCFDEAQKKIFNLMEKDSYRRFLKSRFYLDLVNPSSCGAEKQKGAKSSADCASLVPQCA
MrgX1 antagonist: antagonists of human MrgX1 receptor, primary screen, HEK293 cells, Fluo-4 calcium flux. B-score at 10 µM. 310,000 tested, 1.3% active. BAM8-22 antagonism; stronger effect = lower value;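 active = calcium-response B-score plate-corrected more than 3 library SD below zero, starting fluorescence within 5 deviations, no agonist response on first addition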;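 note: peak minus trough fluorescence over baseline after final BAM8-22 challenge near maximal dose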
RGS4 act valid: reduced carbachol calcium response, RGS4-induced M3R cells, confirmation, RGS4 activator project, cell-based, HEK293 M3R/RGS4 inducible, calcium flux, duplicate | inhibition, % at 10 µM | shares compounds with RGS4 pot | carbachol calcium flux Fluo4 | 1,100 tested, 89% active;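 active = inhibition above 3 SD of the buffer control wells, cut at about 41% in these data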;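 note: signal is the integrated peak-minus-minimum Fluo4 fluorescence over baseline ratio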
M3R Ca counter: RGS4 activator counter-screen hit in non-induced cells. AID 602283. HEK293 M3R non-induced RGS4, Fluo4 calcium flux; after carbachol challenge at its EC90. inhibition, % at 10 µM. shares compounds with RGS4 pot. 1,100 tested, 82% active;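 active = inhibition exceeding 3 SD of buffer-only control wells, cut at about 26% in these data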;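 note: percent drop in integrated peak-minus-baseline over baseline Fluo4 ratio after carbachol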
An asterisk follows results filed as active; i = inactive; · = no result given; ! = repeats disagree.

SMILES | RGS4 pot | MrgX1 agonist | MrgX1 PAM | RGS4 inh | MrgX1 antagonist | RGS4 act valid | M3R Ca counter
O=c1[nH]c(C2CCN(S(=O)(=O)c3ccccc3C(F)(F)F)CC2)nc2c1nnn2Cc1cccc(F)c1 | i | i | i | i | i | · | ·
CCOC(=O)c1cnc2ccc(OCC)cc2c1N1CCN(c2ccccc2OC)CC1 | -9.1* | i | i | i | i | 93* | 93*
CCOc1ccc(Cc2n[nH]c(=S)n2Cc2ccccc2)cc1 | -8.8* | i | i | i | i | 61* | 84*
CC(C)c1nc2c(c(=O)c3ccccc3n2C)c(=O)n1CCc1ccccc1 | i | i | i | i | i | · | ·
COCCCNC(=O)c1c(N)n(/N=C/c2cccs2)c2nc3ccccc3nc12 | -8.1* | i | i | i | i | 0 | 0
CC(C)=CCc1c(O)cc(O)c2c1OC(c1ccc(O)cc1)CC2=O (stereo not drawn) | -9.9* | i | i | i | i | 90* | 86*
COc1cccc(CNC(=O)CCC2CCCN(c3cc(C)nc(N(C)C)n3)C2)c1 (stereo not drawn) | -11* | i | i | i | i | 90* | 72*
COc1ccc(N2CCN(S(=O)(=O)c3c(C)nc4scc(C)n4c3=O)CC2)cc1 | i | i | i | i | i | · | ·
CCOC(=O)c1ccc(N=c2sc(C(=O)OC)cc(=O)n2CCCN2CCOCC2)cc1 | i | i | i | i | i | · | ·
CC(OC(=O)CN1C(=O)c2ccccc2C1=O)C(=O)N(C)c1ccccc1 (stereo not drawn) | i | i | i | i | i | · | ·
CC(C)c1nc(N2CCN(C(=O)c3ccccc3)CC2)c(C#N)c2c1COC(C)(C)C2 | -8.8* | i | i | i | i | 45* | 84*
COC(=O)c1ccc(CN2CCC(CO)(Cc3ccccc3Cl)CC2)cc1 | -7.8* | i | i | i | i | 92* | 60*
Cc1cnc(NC(=O)C2=C(O)c3ccccc3S(=O)(=O)N2C)s1 | -9.5*! | i | i | i | i | 0 | 0
COc1ccccc1OCC(=O)Nc1cc(Cl)ccc1Oc1ccccc1 | -9.1* | i | i | i | i | 0 | 0
Cc1ccc(S(=O)(=O)NCCC(=O)Nc2ncccc2O)cc1C | i | i | i | i | i | · | ·
CN(C)CC[C@@H](c1ccc(Cl)cc1)c1ccccn1 | -13* | i | i | i | i | 57* | 0
Cc1csc(NC(C)c2nc3cc(C(F)(F)F)ccc3n2CCCO)n1 (stereo not drawn) | i | i | i | i | i | · | ·
CCOC(=O)CSc1nc(Nc2ccc3c(c2)OCO3)c2ccccc2n1 | i | i | i | i | i | · | ·
COC(=O)C1SCC2C(=O)N(Cc3ccc(Cl)c(Cl)c3)CC(=O)N21 (stereo not drawn) | i | i | i | i | i | · | ·
CCCCCCOc1ccc(-c2ccc(C#N)cn2)cc1 | -7.9* | i | i | i | i | 71* | 84*
CCCC(=O)C1=C(O)C(C(=O)OC)C(C)(C)CC1=Nc1ccccc1 (stereo not drawn) | i | i | i | i | i | · | ·
COC(=O)c1sc(-c2ccc(Cl)cc2)cc1N | -7.7* | i | i | i | i | 0 | 0
Cc1cc(C)c(S(=O)(=O)Nc2ccc3c(c2)CCC3)c(C)c1 | -10* | i | i | i | i | 92* | 74*
O=C(CSc1nc(-c2ccccc2Cl)ns1)c1ccc(Cl)cc1 | -8.2* | i | i | i | i | 77* | 41*
COC(=O)c1ccc2c(=O)n(-c3ccc(OC)cc3)c(=S)[nH]c2c1 | i | i | i | i | i | · | ·
SMILES | RGS4 pot | MrgX1 agonist | MrgX1 PAM | RGS4 inh | MrgX1 antagonist | RGS4 act valid | M3R Ca counter
CCOC(=O)c1cccc(NC(=O)C2CCCN(c3nnc(N4CCCC4=O)s3)C2)c1 (stereo not drawn) | i | i | i | i | i | · | ·
CCN(C1CCCCC1)S(=O)(=O)c1ccc(S(=O)(=O)N2CCN(CCC#N)CC2)cc1 | -9.1* | i | i | i | i | 90* | 65*
Cc1ccccc1C(=NCCCN(C)C)c1ccccc1C | -9.3* | i | i | i | i | 88* | 56*
CCn1ncc(Br)c1C(=O)Nc1sc2c(c1C(=O)OC)CCC2 | i | i | i | i | i | · | ·
Cc1ccc(-c2nc3ccccn3c2NCc2ccc3c(c2)OCO3)cc1 | -9.5* | i | i | i | i | 89* | 71*
COc1ccc(N2CCN(c3ncnc4scc(-c5ccc(C)cc5)c34)CC2)cc1 | -7.9* | i | i | i | i | 0 | 0
CCc1c(C)sc(NC(=O)Cc2ccccc2OC)c1C(=O)N1CCOCC1 | i | i | i | i | i | · | ·
O=C(CSc1nnc(-c2cccs2)o1)N1CCc2ccccc21 | i | i | i | i | i | · | ·
CC(=O)Nc1c2c3c(cccc3n(C)c1=O)C(=O)c1ccccc1-2 | -8.6* | i | i | i | i | 53* | 0
O=C(O)c1ccc(N/N=C/c2ccc(-c3ccccc3)cc2)cc1 | i | · | · | i | · | · | ·
CCOC(=O)N1CCN(C(=O)CSCc2ccccc2Cl)CC1 | i | i | i | i | i | · | ·
Cc1cc(C(=O)Nc2ccc3c(c2)OCO3)cs1 | i | i | i | i | i | · | ·
O=C(O)c1ccc(N/N=C/c2ccc(OC(=O)c3ccccc3Cl)cc2)cc1 | -14* | i | i | i | i | 0 | 0
CCCCN(C(=O)c1cc(S(=O)(=O)N2CCCCCC2)ccc1OC)c1ccccc1 | i | i | i | i | i | · | ·
COc1ccccc1CN1C(=NC(=O)CCC2CCCC2)SC2CS(=O)(=O)CC21 (stereo not drawn) | i | i | i | i | i | · | ·
COc1ccc(CCNc2nc(N3CCCCC3)nc(N3CCCCC3)n2)cc1OC | -8.4* | i | i | i | i | 76* | 46*
COc1ccc(N(CCC#N)C(=O)/C(C#N)=C/c2cccs2)cc1 | i | i | i | i | i | · | ·
